The values that follow come from ChEMBL document CHEMBL1817652, “Synthesis and mechanistic studies of a mitomycin dimer containing an eight-membered cyclic disulfide” (Bioorg Med Chem, 2011).

Active and inactive are the calls of the source. The calls are words filed in the database; no cut-off is given here.

Data set [1] in a line: Activation of the compound assessed as half life at 10 Equiv of Et3P by HPLC and TLC method. Format: physicochemical. The essentials: (§1)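 Mitomycin at 0.03 mM final in buffered methanolic solution (0.1 M Tris-HCl, effective 'pH' 7.4), 25 °C, with added nucleophile (final 0.06–1.5 mM). Followed by UV–vis (200–600 nm) at ~373 nm, with mitosene products at ~313 nm, for more than two half-lives. Runs in duplicate and averaged. End-point 'pH' checked, mixtures analysed by HPLC and TLC against authentic samples.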

Data set [2] in a line: Activation of the compound assessed as half life at 20 Equiv of Et3P by HPLC and TLC method. Format: physicochemical. The essentials: as §1
For data set [3], the system named is Nucleic Acid. Briefly: Binding affinity to Escherichia coli pBR322 assessed as DNA interstand cross link at 0.1 mM after 2 hrs by agarose gel electrophoresis in presence of 5 equiv of Et3P. Type of data set: nucleic-acid assay. An outline of the steps: (§2)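 EcoRI-linearized pBR322 plasmid DNA, deaerated with N2 for 15 min. Mitomycin (0.1–0.2 mM final, from 5 mM DMSO stock) and nucleophile (Et3P, L-DTT or GSH, 5 equiv, 0.5 mM final) added, then incubated 2 h at room temperature. Concentration scan with Et3P over […]. DNA extracted with phenol/chloroform and ethanol-precipitated, run on denaturing 1.2% alkaline agarose gel (40 mM NaOH, 1 mM EDTA), neutralised, stained, bands quantified.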

Data set [4] has as its system Nucleic Acid. Briefly: Binding affinity to Escherichia coli pBR322 assessed as DNA interstand cross link at 0.1 mM after 2 hrs by agarose gel electrophoresis in presence of 5 equiv of L-ditiothreitol. Type of data set: nucleic-acid assay. An outline of the steps: as §2
For data set [5], the system named is Nucleic Acid. Briefly: Binding affinity to Escherichia coli pBR322 assessed as DNA interstand cross link at 0.5 mM after 6 mins by agarose gel electrophoresis in presence of 20 equiv of Et3P. Format: nucleic-acid assay.
The nature of data set [6]: Activation of the compound assessed as half life at 40 Equiv of Et3P by HPLC and TLC method. Type of data set: physicochemical. An outline of the steps: as §1
The subject of data set [7] is Nucleic Acid. The experiment in a line: Binding affinity to Escherichia coli pBR322 assessed as DNA interstand cross link at 0.05 to 0.25 mM after 2 hrs by agarose gel electrophoresis in presence of 5 equiv of Et3P. Format: nucleic-acid assay. The essentials: as §2
Data set [8] in a line: Stability of the compound measured after 5 days by HPLC and TLC method. Type of data set: physicochemical. Particulars: read-out: Stability. The essentials:
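Mitomycin at 0.03 mM final in buffered methanolic solution (0.1 M Tris-HCl, effective 'pH' 7.4), 25 °C, […]. Followed by UV–vis (200–600 nm) at ~373 nm. Runs in duplicate and averaged. HPLC and TLC analysis at the end.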

The nature of data set [9]: Stability of the compound at 10 Equiv of L-ditiothreitol after 3 days by HPLC and TLC method. Format: physicochemical. The conditions noted are these: read-out: Stability. The essentials: as §1
Data set [10] in a line: Stability of the compound at 20 Equiv L-ditiothreitol measured after 3 days by HPLC and TLC method. Format: physicochemical. The conditions noted are these: read-out: Stability. An outline of the steps:
as §1

The nature of data set [11]: Stability of the compound at 20 Equiv of glutathione measured after 3 days by HPLC and TLC method. Type of data set: physicochemical. The conditions noted are these: read-out: Stability. The essentials: as §1
The nature of data set [12]: Stability of the compound at 2 Equiv of Et3P measured after 5 days by HPLC and TLC method. Format: physicochemical. Particulars: read-out: Stability. The essentials: as §1
The nature of data set [13]: Activation of the compound assessed as half life at 5 Equiv of Et3P by HPLC and TLC method. Type of data set: physicochemical. The essentials:
as §1

Data set [14] is described as follows: Activation of the compound assessed as half life at 50 Equiv of Et3P by HPLC and TLC method. Type of data set: physicochemical. An outline of the steps: as §1
Data set [15] concerns Nucleic Acid. The experiment in a line: Binding affinity to Escherichia coli pBR322 assessed as DNA interstand cross link at 0.1 mM after 2 hrs by agarose gel electrophoresis in presence of 5 equiv glutathione. Type of data set: nucleic-acid assay. The essentials: as §2
Data set [16] can be described thus: Stability of the compound at 50 Equiv of Et3P after 3 days by HPLC and TLC method. Type of data set: physicochemical. Particulars: read-out: Stability. An outline of the steps:
as §1

The nature of data set [17]: Stability of the compound at 20 Equiv of Et3P after 3 days by HPLC and TLC method. Type of data set: physicochemical. The conditions noted are these: read-out: Stability. An outline of the steps:
as §1

Data set [18] can be described thus: Stability of the compound at 10 Equiv of Et3P after 3 days by HPLC and TLC method. Format: physicochemical. The conditions noted are these: read-out: Stability. The essentials:
as §1

Data set [19] is described as follows: Stability of the compound at 10 Equiv of L-ditiothreitol after 5 days by HPLC and TLC method. Type of data set: physicochemical. Particulars: read-out: Stability. An outline of the steps:
as §1

Data set [20] is described as follows: Stability of the compound at 20 Equiv of L-ditiothreitol after 5 days by HPLC and TLC method. Type of data set: physicochemical. Particulars: read-out: Stability. An outline of the steps:
as §1

Data set [21] deals with Nucleic Acid. The experiment in a line: Binding affinity to Escherichia coli pBR322 assessed as DNA interstand cross link at 0.2 mM after 2 hrs by agarose gel electrophoresis in presence of 5 equiv of Et3P. Format: nucleic-acid assay. The essentials: (§3)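 EcoRI-linearized pBR322 plasmid DNA, N2-deaerated 15 min, mitomycin added from DMSO stock (final 0.1–0.2 mM) with nucleophile (GSH, Et3P or L-DTT, 5 equiv) from DMSO stock; incubated room temperature 2 h. DNA phenol/CHCl3-extracted, EtOH-precipitated, resuspended in 10 mM Tris/1 mM EDTA pH 8.0. Run on denaturing 1.2% alkaline agarose gel (40 mM NaOH, 1 mM EDTA), neutralized, stained, bands quantified.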

In data set [22] the test system is Nucleic Acid. Briefly: Binding affinity to Escherichia coli pBR322 assessed as DNA interstand cross link at 0.2 mM after 2 hrs by agarose gel electrophoresis in presence of 5 equiv of L-ditiothreitol. Type of data set: nucleic-acid assay. The essentials:
as §3

Data set [23] concerns Nucleic Acid. The experiment in a line: Binding affinity to Escherichia coli pBR322 assessed as DNA interstand cross link at 0.2 mM after 2 hrs by agarose gel electrophoresis in presence of 5 equiv glutathione. Format: nucleic-acid assay. An outline of the steps:
as §3

Regarding `CO[C@@]12[C@H](COC(N)=O)C3=C(C(=O)C(C)=C(NC[C@H]4CC[C@@H](CNC5=C(C)C(=O)C6=C(C5=O)[C@@H](COC(N)=O)[C@@]5(OC)[C@H]7N[C@H]7CN65)SS4)C3=O)N1C[C@@H]1N[C@@H]12`, the half-life – broadly, the time in which the quantity being followed falls by half – in data set [1] was 6.24 h; in [2] it was 3.12 h. The Activity with Nucleic Acid [3] came to 83%; in the data set on Nucleic Acid [4], 77%.

As to `CO[C@@]12[C@H](OC(N)=O)C3=C(C(=O)C(C)=C(NCC4CCCCC(CNC5=C(C)C(=O)C6=C(C5=O)[C@@H](OC(N)=O)[C@@]5(OC)[C@H]7N[C@H]7CN65)SSC(CNC5=C(C)C(=O)C6=C(C5=O)[C@@H](OC(N)=O)[C@@]5(OC)[C@H]7N[C@H]7CN65)CCCCC(CNC5=C(C)C(=O)C6=C(C5=O)[C@@H](OC(N)=O)[C@@]5(OC)[C@H]7N[C@H]7CN65)SS4)C3=O)N1C[C@@H]1N[C@@H]12` (stereo partly drawn), the half-life in data set [2] was 1.99 h; in data set [6], 1.01 h. Also, in the data set on Nucleic Acid [5], the Activity is 35%.

For `CO[C@@]12[C@H](COC(N)=O)C3=C(C(=O)C(C)=C(NCC4CCCCC(CNC5=C(C)C(=O)C6=C(C5=O)[C@@H](COC(N)=O)[C@@]5(OC)[C@H]7N[C@H]7CN65)SS4)C3=O)N1C[C@@H]1N[C@@H]12` (mixture of isomers), the result in the data set with Nucleic Acid [7] was Active. Also, the remaining at 120 h in [8] and in [12] was less than 10% each time. For the same molecule, the remaining at 72 h in data set [9], in data set [10] and in data set [11] was less than 10% throughout. Besides, the half-life in [13] was 5.52 h; in data set [1], 1.92 h; in data set [2], 1.2 h; in [14], 0.48 h. The Activity came to 94% in the data set on Nucleic Acid [3], 95% in the data set on Nucleic Acid [4] and 21% in the data set with Nucleic Acid [15].

Turning to `CO[C@@]12[C@H](COC(N)=O)C3=C(C(=O)C(C)=C(NCC(O)CCCCC(O)CNC4=C(C)C(=O)C5=C(C4=O)[C@@H](COC(N)=O)[C@@]4(OC)[C@H]6N[C@H]6CN54)C3=O)N1C[C@@H]1N[C@@H]12` (mixture of isomers), the remaining at 72 h in data set [16], in [17], in data set [18] and in data set [11] was less than 10% throughout. Further, the remaining at 120 h in [8], in [19] and in data set [20] was less than 10% throughout. Also, the Activity in the data set with Nucleic Acid [3] was determined as 4%; with Nucleic Acid [4], 6%; with Nucleic Acid [15], 7%.

As for `CO[C@@]12[C@H](COC(N)=O)C3=C(C(=O)C(C)=C(N)C3=O)N1C[C@@H]1N[C@@H]12`, the figures for the Activity in the data set on Nucleic Acid [21], with Nucleic Acid [22] and with Nucleic Acid [23] were 3%, 2% and 2%, respectively.
